Molecules are shown by their SMILES.

Among the data in ChEMBL document CHEMBL4513216, “Probing the Open Global Health Chemical Diversity Library for Multistage-Active Starting Points for Next-Generation Antimalarials” (ACS Infect Dis, 2020) are cytotoxicity values, retold here.

The data set can be described thus: Toxicity liver stage against HepG2, at 10uM. Type of data set: cell-based. Particulars: human, HepG2-A16-CD81EGFP cells; read-out: INHIBITION
Further details: test concentration 10 uM, cell line HepG2-A16-CD81EGFP. The gist of the method:
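Uninfected HepG2-A16-CD81EGFP cells, 3 × 10^3 per well, 1536-well, plated on prespotted compound at 10 μM final, parasite-free screening media added to match infected plates; puromycin 10 μM positive, DMSO 0.5% negative; run in parallel with 48 h PbLuc assay at 37 °C, 5% CO2; viability by CellTiter-Glo luminescence, normalized to controls.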

Turning to `CN1C(=O)CO[C@H](c2ccc(NC(=O)NC(C)(C)C)cc2)[C@H]1CO`, the cytotoxicity at 10 µM was -0.973%.

In the case of `CCCc1cc(N2CCCC2Cn2nc(C)cc2C)n2ncnc2n1` (stereo not drawn), the cytotoxicity at 10 µM was 2.48%.

Take `Cc1cc(-c2ccccc2Cl)nc(N)n1`: the cytotoxicity at 10 µM is -0.268%.

As to `COc1ccc(-c2csc3c2c(N)nc(=O)n3CC(N)=O)cc1`, the cytotoxicity at 10 µM is -42.2%.

For the molecule `OCC1CCCN(Cc2c(C3CCCC3)[nH]c3ncccc23)C1` (stereo not drawn), the cytotoxicity at 10 µM was 6.35%.

For the molecule `COc1cccc2c1ccn2CCC(=O)NCCCC(=O)O`, the cytotoxicity at 10 µM was 9.64%.

Regarding `Cc1noc(C)c1CN(C)C(=O)c1n[nH]c(N)c1-c1ccccc1`, the cytotoxicity at 10 µM was -7.46%.

In the case of `O=C(c1cnc(-c2cnccn2)s1)N1CCCC(n2cccn2)C1` (stereo not drawn), the cytotoxicity at 10 µM was -9.04%.

Take `O=c1cc(CN2CCCC2)nc2n1CCCN(CC1CCOCC1)C2`: the cytotoxicity at 10 µM turned out to be 9.97%.

In the case of `CCc1nc(C)c(C(=O)NCCNc2ncnc3sccc23)s1`, the cytotoxicity at 10 µM amounted to 41.1%.

Turning to `Cn1ccnc1CN(CCO)C(=O)c1nc2ccccc2s1`, the cytotoxicity at 10 µM amounted to 4.46%.

As for `CS(=O)(=O)N1CCc2[nH]nc(Cc3cccs3)c2C1`, the cytotoxicity at 10 µM was found to be 1.44%.

With `CNc1cc(N2CCC(O)(CNC(=O)c3ccc(C)nc3)C2)ncn1` (stereo not drawn), the cytotoxicity at 10 µM was -25.3%.

With `NC(=O)COc1ccc(CNCc2ccc(F)c(F)c2)cc1`, the cytotoxicity at 10 µM is -15.2%.

For the molecule `O=C(NCCCSc1ccc(F)cc1)C1CCc2cn[nH]c2C1` (stereo not drawn), the cytotoxicity at 10 µM was -3.65%.

Take `CCc1c(C(=O)N2CCC3(CCCN(CCO)C3=O)C2)csc1C` (stereo not drawn): the cytotoxicity at 10 µM is -128%.

In the case of `N#Cc1cn(CCCN2CCc3ccccc3C2)c(=O)[nH]c1=O`, the cytotoxicity at 10 µM was determined as 2.72%.

Turning to `O=C(CCn1cncn1)NC1CCc2nccn2C1` (stereo not drawn), the cytotoxicity at 10 µM is -4.39%.

In the case of `CCN(CC1CCOC1)C(=O)c1ccn(-c2ccc(OC)cc2)n1` (stereo not drawn), the cytotoxicity at 10 µM is -4.19%.

As to `Cc1cnccc1NCCNC1CCN(CC(C)C)CC1`, the cytotoxicity at 10 µM was -10%.

In the case of `CC(=O)N1CC(C(=O)NCCc2ncc(C)s2)C1`, the cytotoxicity at 10 µM was -1.33%.

As for `COc1ccc(C2c3c(n[nH]c3C)N=C3COC(=O)C32)cc1OC` (stereo not drawn), the cytotoxicity at 10 µM came to 7.98%.

Consider `CCN(Cc1cnn(CC)c1)C(=O)Cn1c(=O)ccc2ccccc21`, for which the cytotoxicity at 10 µM amounted to 2.37%.

For the molecule `NC(=O)CN1CCC(NC(=O)COCCOc2ccccc2)CC1`, the cytotoxicity at 10 µM was -9.46%.

Consider `Cc1cc(C(=O)NCCN2CCCc3ccccc32)[nH]n1`, for which the cytotoxicity at 10 µM worked out at 0.868%.

On to `Cn1ccc(C(=O)N2CCN(Cc3ccccc3F)CC2)cc1=O`, for which the cytotoxicity at 10 µM was -1.44%.

On to `Cc1ccccc1C(C)NC(=O)Cc1c(C)nc2cc(=O)[nH]n2c1C` (stereo not drawn), for which the cytotoxicity at 10 µM stood at 10.8%.

On to `CC(C)c1nnc2n1CCN(C(=O)CN(C)Cc1ccccc1)C2`, for which the cytotoxicity at 10 µM is -5.17%.

Turning to `O=C(CCN1CCOC(CNc2cccnn2)C1)NC1CCCCC1` (stereo not drawn), the cytotoxicity at 10 µM came out at 3.09%.

As for `O=S(=O)(CCCN1CCOC(Cn2cccn2)C1)c1ccccc1` (stereo not drawn), the cytotoxicity at 10 µM is -2.54%.

With `Cc1nn(C)c(Cl)c1C1CCCN1C(=O)c1ccc2nncn2c1` (stereo not drawn), the cytotoxicity at 10 µM was -10.2%.

With `Cc1nc2n(n1)CC(NCc1nc(-c3cccnc3)no1)CC2` (stereo not drawn), the cytotoxicity at 10 µM was -3.44%.

As to `CSCc1nc(CCNC(=O)C(N)c2c(C)n[nH]c2C)cs1` (stereo not drawn), the cytotoxicity at 10 µM was -3.95%.

`O=C(NCc1ccco1)c1ccc(N2CCOCC2)cc1`: the cytotoxicity at 10 µM was determined as 4.31%.

For `Cc1cn2c(=O)c(-c3ccnc(N[C@@H]4CCOC4)n3)cnc2s1`, the cytotoxicity at 10 µM is -9.19%.

For the molecule `c1cc(CCN2CCCC2CN2CCCC2)ccn1` (stereo not drawn), the cytotoxicity at 10 µM was -2.35%.

For `CC(C)CS(=O)(=O)CC(=O)NC(C)(C)c1cccc(F)c1`, the cytotoxicity at 10 µM is -1.12%.

Consider `Cc1nc(CN2CCN(c3ccc4nncn4n3)C(C)C2)oc1C` (stereo not drawn), for which the cytotoxicity at 10 µM was -2.91%.

Turning to `OC(CNCCn1cccn1)COc1ccc(Br)cc1` (stereo not drawn), the cytotoxicity at 10 µM is -8.03%.

As for `CCOc1ccc2[nH]c(=O)c(CN3CCCC3c3ccccn3)cc2c1` (stereo not drawn), the cytotoxicity at 10 µM is -7.04%.

For the molecule `Nc1nc(Sc2cccs2)cc(N2CC[C@H](CO)[C@H](O)C2)n1`, the cytotoxicity at 10 µM worked out at 2.68%.

`Cc1cc(NCc2cc3n(n2)CCCN(C(=O)C2CCC2)C3)ncn1`: the cytotoxicity at 10 µM is -136%.

On to `O=C(c1cc(=O)c(OCc2ccccc2)co1)N1CCSCC1`, for which the cytotoxicity at 10 µM is -0.295%.

Regarding `O=S(=O)(C1CC1)N1CCO[C@H]2[C@H](OCC3CCCC3)CC[C@@H]21`, the cytotoxicity at 10 µM is -5.58%.

`Cn1ccc(C(=O)NC2CCC23CCN(Cc2ccc(F)cc2)CC3)c1` (stereo not drawn): the cytotoxicity at 10 µM was -147%.

In the case of `COC(=O)c1cccn1C1CCN(C(=O)c2ccc(C)[nH]c2=O)CC1`, the cytotoxicity at 10 µM was -3.78%.

`COc1ccc(CN2CC[C@H]3CO[C@H](CNC(=O)N(C)C)[C@H]3C2)cc1`: the cytotoxicity at 10 µM was 1.07%.

For `CCCN(C(=O)c1ccc(-n2ccnn2)cc1)c1cccnc1`, the cytotoxicity at 10 µM was 13.8%.

For the molecule `CSCc1cccc(S(=O)(=O)N2CCCC2)c1`, the cytotoxicity at 10 µM worked out at 8.49%.

As for `O[C@H]1COCCN(Cc2cccc3c2OCO3)C1`, the cytotoxicity at 10 µM is -3.04%.

`O=C(c1cccc2cccnc12)N1CCCC(n2ccnc2)C1` (stereo not drawn): the cytotoxicity at 10 µM is -5.75%.

As for `CCOCCCNCc1cc(O)c2cc(C)ccc2n1`, the cytotoxicity at 10 µM was -11.1%.

For `CN(C)C(=O)CNC(=O)c1nc(C2CC2)n(-c2ccccc2Cl)n1`, the cytotoxicity at 10 µM is -2.03%.

Turning to `CCn1nc(C)c2nc(C(C)C)nc(NCC(C)O)c21` (stereo not drawn), the cytotoxicity at 10 µM amounted to 8.02%.

In the case of `Cc1nonc1C(=O)N1CCc2c(ncn2CCc2ccccc2)C1`, the cytotoxicity at 10 µM was -0.207%.

Take `CC(C)c1cc(NC(=O)Cn2ccc(=O)c3ccccc32)[nH]n1`: the cytotoxicity at 10 µM was -146%.

Take `O=C(NCc1ccccn1)c1cc2n(n1)CCNC2`: the cytotoxicity at 10 µM stood at 1.19%.

Take `CCc1ccc(S(=O)(=O)Nc2cc(C(=O)O)c(F)cc2F)s1`: the cytotoxicity at 10 µM was -7.44%.

Take `CS(=O)(=O)CCN(CCCO)C1CCc2ccccc21` (stereo not drawn): the cytotoxicity at 10 µM came out at 7.37%.

In the case of `Cc1nc(CN(C)Cc2nc(-c3ccncc3)no2)co1`, the cytotoxicity at 10 µM is -0.187%.

In the case of `COCCN(C(=O)c1ccsc1)c1ccc(C#N)cc1`, the cytotoxicity at 10 µM came out at 4.19%.

Regarding `CCc1oc2ccc(NS(=O)(=O)CC)cc2c1C(=O)OC`, the cytotoxicity at 10 µM amounted to 5.05%.

Consider `Cc1nn(C)c(Cl)c1C1CCCN1C(=O)c1cc[nH]n1` (stereo not drawn), for which the cytotoxicity at 10 µM was -5.55%.

As for `COc1ccc(CN2CCC3(CC(C(=O)NCC(C)C)=NO3)C2)cc1` (stereo not drawn), the cytotoxicity at 10 µM worked out at 11%.

Consider `CSc1ccc(C(CNC(=O)C2CC2)N2CCc3sccc3C2)cc1` (stereo not drawn), for which the cytotoxicity at 10 µM is -5.31%.

As to `Cc1ncc(CN(C)C(=O)c2ccc(N3CCOCC3)c(F)c2)s1`, the cytotoxicity at 10 µM stood at 5.66%.

For `CN(C)CCN(Cc1ccc(Cl)cc1)C(=O)c1cnccn1`, the cytotoxicity at 10 µM is -1.85%.

On to `CC(C)(C)c1noc(OCC(=O)NCC(F)(F)F)n1`, for which the cytotoxicity at 10 µM worked out at 8.81%.

In the case of `OC1(CN2CCC(Cc3ncccn3)CC2)CCOCC1`, the cytotoxicity at 10 µM worked out at 16.6%.

As for `Cn1cc(C[C@H]2[C@H](N3CCOCC3)CCN2C2CCOCC2)cn1`, the cytotoxicity at 10 µM came to 5.13%.

In the case of `CN(C)C(=O)N1CCN(C(=O)c2ccccc2)CC2(CNC(=O)C2)C1` (stereo not drawn), the cytotoxicity at 10 µM was found to be 7.19%.

Regarding `COC(=O)C1CCN(C(=O)c2ccc(NS(C)(=O)=O)c(C)c2)CC1`, the cytotoxicity at 10 µM is -1.04%.

Consider `CCOC(=O)c1sc(NC(=O)CCCC(=O)O)c(C#N)c1C`, for which the cytotoxicity at 10 µM came out at 11.6%.

Turning to `CCc1noc(C(C)N2CCN(S(=O)(=O)N3CCCC3)CC2)n1` (stereo not drawn), the cytotoxicity at 10 µM is -0.252%.

Take `COc1cc(F)ccc1-c1ncccc1NC(=O)C(C)C`: the cytotoxicity at 10 µM was determined as 1.23%.

Turning to `COc1ccc(OC)c(-n2c(COC(C)C)n[nH]c2=O)c1`, the cytotoxicity at 10 µM was 7.78%.

With `CN1CCC(c2nnc(CN3CCCC3)n2C2CC2)CC1`, the cytotoxicity at 10 µM was -11.4%.

In the case of `COCc1nc(CN2CCOC(CNc3cccnn3)C2)cs1` (stereo not drawn), the cytotoxicity at 10 µM is -4.71%.

Take `O=C1N(CC2CC2)C2(CCSCC2)NC12CCCC2`: the cytotoxicity at 10 µM was -150%.

Take `Cc1nn(C)cc1CN1CCCC1c1cccc(Nc2nccs2)n1` (stereo not drawn): the cytotoxicity at 10 µM is 4.25%.

Consider `O=C(Cc1csc(-c2ccoc2)n1)NCCC(=O)N1CCCCC1`, for which the cytotoxicity at 10 µM was found to be 9.13%.

For `COc1ccc(F)c(CN2CCCC(O)(CNCc3ccoc3)C2=O)c1` (stereo not drawn), the cytotoxicity at 10 µM was determined as 10.9%.

Take `Cc1cc(F)ccc1N1CCCC(NC(=O)CCc2ccncc2)C1` (stereo not drawn): the cytotoxicity at 10 µM is 8.72%.

Consider `Cc1n[nH]c(C)c1C1COCCN1C(=O)c1cc(Cl)c[nH]1` (stereo not drawn), for which the cytotoxicity at 10 µM was -4.12%.

Regarding `Cc1nn(C)c(C)c1OCC(=O)NCC(O)c1ccccc1F` (stereo not drawn), the cytotoxicity at 10 µM is 0.621%.

`Cc1nnc(SCC(=O)c2cc3c(cc2Cl)NC(=O)C3)s1`: the cytotoxicity at 10 µM worked out at 5.42%.

Turning to `CC(C)CCN1C[C@@H]2C[C@H](C(=O)NCc3ccccc3)[C@H](C1)O2`, the cytotoxicity at 10 µM was -2%.

In the case of `Cc1cccc(NC(=O)c2nn(C3CCS(=O)(=O)C3)c3c2CCCC3)n1` (stereo not drawn), the cytotoxicity at 10 µM is 10.5%.

`Cn1c(CN2CCOCC2)nnc1C1CCCN(C(=O)CCC2CC2)C1` (stereo not drawn): the cytotoxicity at 10 µM was found to be 6.72%.

For the molecule `Cc1cc(CN(C)C(=O)c2ccc(N(C)C)nc2)no1`, the cytotoxicity at 10 µM was -5.4%.

As for `Cc1nccn1Cc1nnc(C2CCN(c3ccncc3F)CC2)n1C`, the cytotoxicity at 10 µM is -9.36%.

Take `Cc1ccc(Cl)c2c1C1(NC(=O)c3cccnc3N1)C(=O)N2` (stereo not drawn): the cytotoxicity at 10 µM is 11.9%.

On to `CC1c2cc(F)ccc2CCN1C(=O)c1[nH]c(=O)[nH]c(=O)c1N` (stereo not drawn), for which the cytotoxicity at 10 µM is 7.78%.

For `CSc1ccccc1NC(=O)CCC(=O)N(C)C1CCN(C)CC1`, the cytotoxicity at 10 µM is -2.91%.

For `CCC1CN(C(=O)COc2ccc(NC(C)=O)cc2)CCO1` (stereo not drawn), the cytotoxicity at 10 µM was -9.4%.

On to `Cc1ccc(CN2Cc3cnn(C)c3C(COCC3CC3)C2)o1` (stereo not drawn), for which the cytotoxicity at 10 µM was -78.5%.

Consider `COc1ccc(OC)c(-n2cnnc2CCN)c1`, for which the cytotoxicity at 10 µM is 9.83%.

As for `C=C(C)CN1CCCC(CNS(C)(=O)=O)C1` (stereo not drawn), the cytotoxicity at 10 µM came out at 5.63%.
